Shown are actives, neighbours in structure and some others; about 5.1% of the full set was active somewhere.
APP 5'UTR act: activates APP 5'UTR luciferase reporter | activation, % at 2 µM | SH-SY5Y APP 5'UTR luciferase reporter, luminescence; zero percent = DMSO vehicle wells | 1% of 190,000 active | AID 1276;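 active means activation above a set limit, based on mean plus 3 SD of controls, cut at about 140% in these data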
NF-kB neuron act: raises NF-kB expression in human neuronal cells; NF-kB reporter expression; hits give high values; fold change at 12.5 µM; 1.6% of 190,000 active; AID 1239; in the data active means fold change above about 3.3
STAT3 act: activators of IL-6 induced STAT3 signaling; U3A cells, IL-6 STAT3-luciferase reporter, luminescence; 100% = signal with IL-6 EC80 alone; activation (% of control), % at 5.6 µM; 0.91% of 190,000 active;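 active means activation above the screen-wide mean of compound activation plus 3 SD, cut at about 130% in these data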;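 further: 0% = background luminescence of wells with medium and substrate only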
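Material: STAT3-luciferase reporter U3A cells; Probe or stimulus: IL-6 (33 ng/mL); Incubation: compound pre-incubation 1 h before IL-6, then 6 h stimulation at 37 °C; Technique: luminescence from STAT3-driven luciferase reporter; Evaluation: % activation versus median of IL-6-stimulated wells; Controls: IL-6-only high control.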
STAT1 act: increases IFN-gamma driven STAT1 reporter signal. NIH 3T3 STAT1-luciferase reporter, luminescence; 100% = IFN-gamma alone, no compound. activation (% of control), % at 5.5 µM. 2.6% of 200,000 active;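 active means activation above the screen-wide mean activation plus 3 SD, cut at about 130% in these data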;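 further: raw ratio to IFN-gamma control signal so 100% means no change and 0% no light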
STAT1 blocker: inhibitors of IFN-gamma induced STAT1 signaling; AID 920; 0.35% of 200,000 active; NIH 3T3 STAT1-luciferase reporter, luminescence; inhibition, % at 5.5 µM;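 active means inhibition above a set limit, the mean inhibition across all tested compounds plus 3 SD, cut at about 34% in these data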;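 further: 0% = IFN-gamma with DMSO and 100% = IFN-gamma with 300 µM nifuroxazide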
STAT3 blocker: inhibitors of IL-6 induced STAT3 signaling; U3A cells, IL-6 STAT3-luciferase reporter, luminescence; host cell line lacks STAT1; inhibition, % at 5.5 µM; 0.89% of 190,000 active;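 active means inhibition above the mean inhibition across all screened compounds plus 3 SD, cut at about 44% in these data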;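 further: 0% = DMSO only wells and 100% = 100 µM nifuroxazide control wells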
* hit, by the source's call; . = no result shown.

SMILES | APP 5'UTR act | NF-kB neuron act | STAT3 act | STAT1 act | STAT1 blocker | STAT3 blocker
O=C(N/N=C\C=C\c1ccco1)c1cc(-c2ccc3ccccc3c2)n[nH]1 | 30 | 2 | 100 | 133* | -37 | 3
Cc1ccc(SCn2nnc3ccccc3c2=O)c(C)c1 | 76 | 2.9 | 103 | 141* | -43 | -3
CC1=C(C(=O)NCc2ccccc2)C(c2ccc(C)o2)n2ncnc2N1 (centres undefined) | -9 | 1.1 | 101 | 102 | -2 | 7
C=CCOC(=O)/C(=C\c1cccc2ccccc12)NC(=O)c1ccccc1 | 18 | 2 | 111 | 136* | -40 | -8
Cc1ccc2nc(-c3ccccc3)c(NC(=O)c3ccco3)n2c1 | 39 | 1 | 104 | 96 | 2 | -2
O=C(Nc1ccc2c(c1)CCC2)C1CCCO1 (centres undefined) | 20 | 1.4 | 101 | 116 | -18 | -1
Cc1cccc(NC(=O)Nc2ccc(C)c(C)c2)n1 | 2 | 2.1 | 135* | 129* | -31 | -33
N=c1n(CCO)c2ccccc2n1Cc1ccccc1Cl | 0 | 0.92 | 103 | 97 | 3 | -1
Cn1c(Cl)c(/C=N/OC(=O)c2cccc(Cl)c2)c2ccccc21 | -8 | 1.3 | 94 | 99 | 1 | 8
CCOCCCn1c(SCc2nc3ccccc3s2)nc2ccccc2c1=O | 29 | 0.93 | 125 | 118 | -20 | -28
COc1ccc(CCNC(=O)C(C(=O)c2ccccc2)n2ccccc2=O)cc1OC (centres undefined) | 13 | 1.2 | 102 | 96 | 5 | -2
c1ccc2nc(-c3ccncc3)ccc2c1 | 7 | 1.6 | 97 | 124 | -27 | 10
O=C(c1ccc(Cl)c(Cl)c1)c1cnc(Nc2ccccc2)s1 | 1 | 1.2 | 96 | 95 | 6 | 12
CN(C)S(=O)(=O)c1cccc(NC(=O)c2cc3ccccc3o2)c1 | 39 | 1.2 | 95 | 105 | -6 | 6
O=C1[C@@H]2Cc3c([nH]c4ccccc34)[C@@H](c3ccccc3)N2C(=O)[C@@H]2Cc3c([nH]c4ccccc34)[C@@H](c3ccccc3)N12 | -4 | 1.6 | 137* | 104 | -5 | -47
O=C(Cc1ccccc1F)Nc1ccc(Cl)nc1 | 2 | 1.2 | 105 | 99 | 1 | -2
Cc1ccc(-c2cc(C(=O)NCCN3CCOCC3)no2)cc1 | 22 | 1.1 | 98 | 100 | 0 | 6
O=C(NN=C1C2CC3CC1CC(Cl)(C3)C2)c1ccccn1 | 159* | 1.6 | 107 | 121 | -24 | -7
O=C(CSC(=S)N1CCSCC1)c1ccccc1 | 113 | 6.2* | 80 | 137* | -40 | 30
Cn1c(=O)c(C(=O)NCC2CCCO2)c(O)c2ccccc21 (centres undefined) | 20 | 2.4 | 115 | 129* | -34 | -15
O=C(C1CCN(c2nc3nonc3nc2N2CCCCC2)CC1)N1CCOCC1 | -2 | 1.1 | 93 | 106 | -9 | 12
COc1ccc(C(=O)O/N=C(/C)c2cccs2)cc1 | 4 | 1.2 | 98 | 120 | -21 | 1
CCOC(=O)C1CCN(Cc2ccc(O)c3ncccc23)CC1 | -41 | 10* | 100 | 96 | 5 | 2
Cc1ccc(NC(=O)c2csc(-c3ccccc3)c2C)cc1 | 216* | 0.78 | 19 | 43 | 63* | 104*
COc1ccccc1NC(=O)c1csc2c1CCCC2 | 16 | 1.3 | 91 | 100 | 0 | 12
SMILES | APP 5'UTR act | NF-kB neuron act | STAT3 act | STAT1 act | STAT1 blocker | STAT3 blocker
Cc1ccc(S(=O)(=O)NNC(=O)C(=O)NNS(=O)(=O)c2ccc(C)cc2)cc1 | 6 | 1.1 | 99 | 94 | 4 | 5
CCc1ccc(/C=N\NC(=O)c2ccc(Br)o2)s1 | 50 | 2.9 | 109 | 146* | -49 | -13
CC(C)CC(=O)Nc1ccc(-c2nnn(CC(=O)NCc3ccco3)n2)cc1 | 64 | 1.7 | 117 | 129* | -33 | -12
Cc1nnc2c(NC3CCCC3)nc3ccccc3n12 | 15 | 0.99 | 82 | 84 | 17 | 28
C/C(=N\Nc1nc2c(s1)CCCC2)c1ccccc1 | 15 | 2.1 | 184* | 149* | -53 | -101
C/C(CC(=O)NC1CCCCC1)=N\NC(=O)c1ccccn1 | 156* | 1 | 104 | 130* | -34 | 0
CN(C(=O)c1ccco1)c1nc2c(s1)CCCC2 | 162* | 4.1* | 78 | 130* | -33 | 32
COc1ccc(-c2nc3ncccn3c2Br)cc1 | 43 | 1.8 | 88 | 123 | -27 | 24
O=C(Nc1cccc(F)c1)c1ccco1 | 33 | 1.3 | 88 | 107 | -10 | 16
Nc1cccc(CCc2nc3cc4ccccc4cc3[nH]2)c1 | -17 | 4.2* | 112 | 131* | -35 | -17
Oc1ccc(Nc2nc(-c3ccc(O)cc3)cs2)cc1 | 62 | 2.6 | 74 | 97 | 3 | 34
COc1ccc(C2=NC(c3ccccc3)CO2)cc1 (centres undefined) | 40 | 1.4 | 74 | 143* | -47 | 28
O=C(CSC(=S)N1CCSCC1)c1ccc(Cl)cc1 | 151* | 5.2* | 90 | 129* | -31 | 19
O=C(Nc1ccon1)c1cc2c(s1)CCCC2 | 164* | 5.6* | 85 | 133* | -36 | 23
O=C(c1ccccc1)c1ccccc1C(=O)N1CCCC1 | 4 | 6.4* | 96 | 91 | 4 | 8
COc1cccc(-c2noc(-c3ccc4c(c3)OCO4)n2)c1 | 159* | 5.7* | 42 | 62 | 41* | 72*
COc1ccc(-c2cc(-c3ccccc3)c(C#N)c(S(C)=O)n2)cc1 (centres undefined) | . | 3.6* | 109 | 105 | -5 | -4
O=C1CC(c2ccco2)CC(O)=C1C=Nc1cc(Cl)ccc1Cl (centres undefined) | 3 | 1.1 | 99 | 101 | -1 | -2
CN=c1scc(C)n1/N=C/c1cc(Br)c(O)c(Br)c1 | -4 | 5.5* | 91 | 110 | -12 | 18
C/C(N)=C(/C#N)C(=O)COC(=O)c1cc(-c2ccc(Br)cc2)nc2ccccc12 | -7 | 3.6* | 79 | 98 | 2 | 27
O=C(Nc1ccccc1F)c1ccco1 | 13 | 0.96 | 98 | 103 | -5 | 4
Cc1occc1C(=O)Nc1ccc(S(=O)(=O)N2CCCC2)cc1 | -5 | 1.2 | 98 | 92 | 9 | 6
O=C(O)c1ccccc1CSc1nc2ccccc2o1 | 29 | 1.8 | 115 | 140* | -44 | -13
O=C1CC(=O)CC(c2ccco2)C1 | -7 | 0.96 | 94 | 96 | 6 | 14
CN(CCOc1ccccc1)CC(=O)Nc1cccc(Br)c1 | 19 | 1.4 | 96 | 97 | 2 | 10
O=C(N/N=C/c1cc2c(cc1Br)OCO2)c1c[nH]c2ccccc12 | 94 | 0.91 | 90 | 143* | -51 | 14

Assay outcomes (PubChem BioAssay)
